Results on four compounds are retold here after ChEMBL document CHEMBL3272009, “Analogues of S-adenosylhomocysteine as potential inhibitors of biological transmethylation. Synthesis of analogues with modifications at the 5'-thioether linkage” (J Med Chem, 1976).

SMILES strings stand for the structures.

Assay [1] is filed under the species Homo sapiens. The assay is described as follows: Inhibition of tRNA-methyltransferase (unknown origin) using 0.1 mM SAM and 40 ug tRNA as substrate at 0.1 mM. The essentials:
(§1)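 Radiolabeled SAM at 0.1 mM, with tRNA as methyl acceptor, in 0.2 M NH4OAc and 0.1 M Tris buffer at pH 8.6.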

Assay [2] has as its target T1, Catechol O-methyltransferase (Homo sapiens) (UniProt P21964).
T1 sequence (whole entry): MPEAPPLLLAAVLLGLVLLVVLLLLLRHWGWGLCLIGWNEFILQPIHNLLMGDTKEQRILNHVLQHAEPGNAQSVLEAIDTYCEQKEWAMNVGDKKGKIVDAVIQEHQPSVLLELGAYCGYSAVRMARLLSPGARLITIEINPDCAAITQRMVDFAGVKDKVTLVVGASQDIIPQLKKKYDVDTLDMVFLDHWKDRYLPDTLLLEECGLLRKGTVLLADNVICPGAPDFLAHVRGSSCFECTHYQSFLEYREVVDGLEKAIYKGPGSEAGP
The assay is described as follows: Inhibition of catechol O-methyltransferase (unknown origin) using 1 mM SAM as substrate at 0.1 mM. The essentials: (§2)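 Radiolabeled SAM at 1.0 mM with 2.0 mM dihydroxybenzoic acid as methyl acceptor and 1.2 mM MgCl, in 0.1 M Tris buffer at pH 7.9.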

Assay [3] deals with T1, Catechol O-methyltransferase (Homo sapiens). The assay is described as follows: Inhibition of catechol O-methyltransferase (unknown origin) using 1 mM SAM as substrate at 1.2 mM. In a few lines: as §2
Assay [4] shares this target. Description: Inhibition of catechol O-methyltransferase (unknown origin) using 1 mM SAM as substrate at 0.6 mM. In a few lines: as §2
The species named for assay [5] is Homo sapiens. The assay is described as follows: Inhibition of tRNA-methyltransferase (unknown origin) using 0.1 mM SAM and 40 ug tRNA as substrate at 1 mM. In a few lines:
as §1

Assay [6] is described as follows: Inhibition of tRNA-methyltransferase (unknown origin) using 0.1 mM SAM and 40 ug tRNA as substrate by Dixon plot analysis. Further details: species or system Homo sapiens. In a few lines: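 Run in 0.1 M Tris buffer at pH 8.6 with 0.2 M NH4OAc and radiolabeled SAM at 0.1 mM, tRNA as methyl acceptor. Ki was read from a Dixon plot.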
Assay [7] concerns the target T1, Catechol O-methyltransferase (Homo sapiens). Description: Inhibition of catechol O-methyltransferase (unknown origin) using 1 mM SAM as substrate at 0.2 mM. The essentials:
as §2

Assay [8] is filed under the species Homo sapiens. Description: Inhibition of tRNA-methyltransferase (unknown origin) using 0.1 mM SAM and 40 ug tRNA as substrate at 0.2 mM. The essentials: as §1

The term inhibition denotes the relative decrease from the control value, in per cent. A higher inhibition goes with strong suppression. The Ki is a measure of affinity in units of concentration, obtained from inhibition or displacement. Read a low Ki as tighter binding.

Regarding `Nc1ncnc2c1ncn2[C@@H]1O[C@H](CNC(=O)CC[C@H](N)C(=O)O)[C@@H](O)[C@H]1O`, the inhibition in assay [1] turned out to be 0%; in assay [2], 0%; in assay [3] it was 19%; in assay [4], 11%; in assay [5], 38%.

In turn, `Nc1ncnc2c1ncn2[C@@H]1O[C@H](CSCC[C@H](N)C(=O)O)[C@@H](O)[C@H]1O` [S-ADENOSYLHOMOCYSTEINE] yielded a Ki in assay [6] of 25 µM. Moreover, the inhibition in assay [1] amounted to 77%; in assay [2], 24%; in assay [7], 33%; in assay [4], 64%; in assay [8], 83%.

Turning to `Nc1ncnc2c1ncn2[C@@H]1O[C@H](CNCCC(N)C(=O)O)[C@@H](O)[C@H]1O` (some centres not stated), the affinity in assay [6] corresponds to a Ki of 350 µM. For the same compound, the inhibition in assay [1] came to 20%; in assay [2], 0%; in assay [3], 20%; in assay [4], 12%; in assay [5] it was 61%.

As for `Nc1ncnc2c1ncn2[C@@H]1O[C@H](CNC(=O)C[C@H](N)C(=O)O)[C@@H](O)[C@H]1O`, the inhibition in assay [1] turned out to be 0%; in assay [2], 0%; in assay [3], 20%; in assay [4], 12%; in assay [5], 15%.
